This data set deals with MS2 coat protein. Nature of the data set: apparent Kd, MS2 coat protein; higher = weaker binding; RNA-MaP array; FMN 200 µM where present. The gist of the method:
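Two titrations, one without ligand and one with constant ligand, were run with SNAP-549-labelled MS2 coat protein from 0.7 or 1.5 nM, doubling to 3 µM. The targets were designs transcribed by stalled E. coli RNA polymerase on Illumina sequencing-chip clusters, in 100 mM Tris-HCl pH 7.5, 80 mM KCl, 4 mM MgCl2, BSA, DTT, yeast tRNA and Tween-20. The apparent Kd is the median of filtered per-cluster binding-curve fits, with green signal normalised to red-channel RNA signal and control-cluster median Fmax.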

The mark [1] stands for this setting: designed as: ON switch for flavin mononucleotide, no ligand.
Setting [2] is: ligand present: flavin mononucleotide, designed as: ON switch for flavin mononucleotide.
The mark [3] stands for this setting: designed as: OFF switch for flavin mononucleotide, no ligand.
The mark [4] stands for this setting: ligand present: flavin mononucleotide, designed as: OFF switch for flavin mononucleotide.

Results on 48 sequences are retold here after the EternaBench riboswitch data.

For orientation: apparent Kd means a dissociation constant that holds for the conditions of the assay.

For the sequence “GCGGAGAUACAGAAGGGAUAAGCCCUGGGCUAAUCAGGAUAUGUACGACGCAUCGUACAUGAGGAUCACCCAUGUAGCCGCUUG”, the “apparent Kd” value by setting is: under setting [1], 483 nM; under setting [2], 85.6 nM.
Take “GUCAGCUCGUCAGGAUAUACGUCACUGCUUCGGCAGUGUGGUAAGAUCACAUGAGGAUCACCCAUGUAGAAGGGACGAGCUGAA”: the “apparent Kd” value by setting is: under setting [3], 11.8 nM; under setting [4], 209 nM.
The corresponding values for “AGGUGUAGAGGAUAUCUCUUCUCUCACAUGAGGAUCACCCAUGUUCUAAAGUCCAAGGAGAGAGAAGGCUACACCA” are 19.8 nM and 15.6 nM.
In the case of “ACGGAACAUGAGGAUCACCCAUGUAUCUGAAAUAUGGACUCACAGGAUAUUCAGAGUUGCCAAUCGGAGAAGGGUGACUCCAGA”, the “apparent Kd” value under setting [1] is 25.5 nM and the “apparent Kd” value under setting [2] was found to be 17.2 nM.
For “GUUAUUGACAAGAAGGCAUACAUGAGGAUCACCCAUGUUCUACAUGGAUAAUGAGGAUAUUGCCAAUACAUGAGGAUCACCCAG”, the “apparent Kd” value runs as follows: under setting [3], 68.3 nM; under setting [4], 77.5 nM.
On the same counts, the results for “GGAUGAGAAACUCAUCCUUAACGAACAUGAGGAUCACCCAUGUAGGAUAUGCUACUCAAAGAGUAGCAGAAGGACAUGUGCCUU” are 29.9 nM and 264 nM.
As for “GUAAUACAUGAGGAUCACCCAUGUCAAUGUAGUCGAGGAUAUGGGUAGCUAUGAGGCUUACUAGAAGGCGACGAGC”, the “apparent Kd” value is, setting by setting: under setting [1], 210 nM; under setting [2], 39.3 nM.
On the same counts, the results for “UUGCGCUGUCGAGAGGAUAUGCGGUGUUGGACAUGAGGAUCACCCAUGUUAGCGAUAGCUUUACGGUAGAAGGCUCUUCAGCUGC” are 138 nM and 56.9 nM.
In the case of “CUUCAUUGUUGAGGAUAUAAUUAUAGGAUGUAGUUAGAAGGCGAACAUGAGGAUCACCCAUGUCAGGCAUGGAGACCCUUGACC”, the “apparent Kd” value was determined as 519 nM under setting [3] and 624 nM under setting [4].
Take “AAAACACAUGAGGAUCACCCAUGUAUCUGGACCAUAGGAUAUCCGCACCCACUAGGGCGUGGAGAAGGGUGAGCCC”: the “apparent Kd” value came out at 170 nM under setting [1] and 194 nM under setting [2].
With “CGUGCGUCGACAGGAUAUACAGAUUGGCUCCGGUACAUGAGGAUCACCCAUGUAGAAGGGUCACGCACAGUUAGUUCGUUAUUA”, the “apparent Kd” value reads like this: under setting [3], 8.52 nM; under setting [4], 37.9 nM.
The corresponding values for “ACUAUACGAGGAUAUGCUGUCAGUACUCCGGAGUUAGUUUGACAUGAGGAUCACCCAUGUAGAAGGCGUUUACU” are 40 nM and 30.3 nM.
For “GGUCCAUCAUGAGGAUAUGGCACCUUAUUUGUGCCAGAAGGCAUGUCGAUAGACAUGAGGAUCACCCAUGUAAUAAAUUGGACC”, the “apparent Kd” value came out at 1430 nM under setting [1] and 104 nM under setting [2].
For the sequence “GUAGAGUAAGGAUAUACUGAAUAGGAUAGAAUGGUUAGAAAGUAGAAGGUACAUGAGGAUCACCCAUGUAAUGU”, the “apparent Kd” value stood at 20.3 nM under setting [3] and 19.7 nM under setting [4].
On the same counts, the results for “UCGUGAAGGACAGGAUAUGGACAUGAGGAUCACCCAUGUACAUGGGAUUAUAUACUGAAUUUAUACUAGAAGGGUUACAUAAAU” are 31.7 nM and 19.8 nM.
Consider “UACAGACAUGAGGAUCACCCAUGUGAGGAUAUCGAUAACAAUAAAAUAAUAUAAACAACGAGAAGGCACAGCAU”, for which the “apparent Kd” value turned out to be 57.4 nM under setting [3] and 73 nM under setting [4].
Consider “ACAUAAAUUCGAGGAUAUCGGUGAUAAAGAAGACGAGAAGGCGAUUAAAGAGAGAUGGUUAUAGACAUGAGGAUCACCCAUGUA”, for which the “apparent Kd” value runs as follows: under setting [1], 28.6 nM; under setting [2], 22.8 nM.
With “GGAUUGAAUGAGGAUAUCGUAUCGGGUACGAUGCGAGAAGGCAUGACAUGAGGAUCACCCAUGUAGUGUGGGUU”, the “apparent Kd” value under setting [3] was 415 nM and the “apparent Kd” value under setting [4] was 685 nM.
The corresponding values for “CGUGCGUAUGUGAGGAUAUGCUGGUCCUUGGCUCGGCAGAAGGCACAUGAGGAUCACCCAUGUGGUGUCGUACC” are 21.9 nM and 58.6 nM.
On the same counts, the results for “UAGCGGUAGGGAGGAUAUGCGAAAGGAAGGCCCGCAGAAGGCCUUACAUGAGGAUCACCCAUGUAGGAUGCCUGGGUGGUGCCC” are 14.5 nM and 26.4 nM.
The corresponding values for “CUAUCGCAAGGAUAUACAUGAGGAUCACCCAUGUGGAAGAAUGGCCCAAAUCUAACAUGUAGAAGGUGCUAAAA” are 40.6 nM and 64.9 nM.
Turning to “AUCUUGAGAGGAUAUACAUGAGGAUCACCCAUGUUGCUAACACCAUGAGCUCAUUUACGUAGAAGGCUCAUCCG”, the “apparent Kd” value by setting is: under setting [3], 17.7 nM; under setting [4], 17.2 nM.
On the same counts, the results for “UAUUCUAGAUAGGAUAUACUUUAUUUUUUUUUCGUAGAAGGAUCUACAUGAGGAUCACCCAUGUUAACAGCAGU” are 55.5 nM and 50.8 nM.
Consider “UUGGACGUCGCAGGAUAUGUAGGAUAUUCCUACAUGAGGAUCACCCAUGUUGACAUGGAAGAAGGACAGAAGGACGAUGUCCAU”, for which the “apparent Kd” value under setting [1] was found to be 693 nM and the “apparent Kd” value under setting [2] amounted to 9.15 nM.
As for “UGUGUCUGUAGAGGAUAUCCGGGCGUUCGGCUAGGAGAAGGCUGCAACACAUGAGGAUCACCCAUGUAGGUUGUGUCUCUCUAC”, the “apparent Kd” value runs as follows: under setting [3], 5.05 nM; under setting [4], 8.48 nM.
Take “GUCGUGUGAGGAUAUGAUUUUUCGGCGGGAUUGCGACUGCUUCAGAAGGCACAUGAGGAUCACCCAUGUUUGUC”: the “apparent Kd” value reads like this: under setting [3], 10.6 nM; under setting [4], 21.2 nM.
The corresponding values for “UUAUACUGAGAGAAGGUUCAAACUACAUAUUGCAUACAUGAGGAUCACCCAUGUUGGUGAAUAAGAAAGGAUAUUUUACUGUAU” are 39.2 nM and 27.9 nM.
Turning to “GGUCUGAGAGGAUAUACAUGAAAAAAAAAAGUAAGAUCCCUACAUGAGGAUCACCCAUGUAGAAGGCUCUGAUA”, the “apparent Kd” value runs as follows: under setting [3], 33.8 nM; under setting [4], 33.9 nM.
The corresponding values for “AAGUUGACAGGAUAUACUUGGGCAACUUAUAUACUAAUAUAACAUGAGGAUCACCCAUGUAGAAGGGUCAGAAA” are 54 nM and 72.5 nM.
“CUUUUGUGAGGAUAUUAGUAGUAAAUAAAUAAAAUUACUUCUGAGAAGGCACAUGAGGAUCACCCAUGUUCCUC”: the “apparent Kd” value under setting [3] is 30.6 nM and the “apparent Kd” value under setting [4] came to 123 nM.
On the same counts, the results for “ACAUGAGGAUCACCCAUGUAUUACAUGGUUAUGUUUAUUAACAGAAGGCGAAAUUACCACUGAAUCGAGGAUAUGUAUUCUAUA” are 53.4 nM and 45.1 nM.
As to “GGUCCCUACGCACAGGAUAUUCUUUUGGCAACAUGAGGAUCACCCAUGUGUGCCGAUCAUGGUUAGAAGAAGGGUGGUAGGGACC”, the “apparent Kd” value is 20.6 nM under setting [1] and 15.7 nM under setting [2].
The corresponding values for “UUAUCUCAUGAGAAGGACAUGAGGAUCACCCAUGUAGGAUAUCAUGGGUCAGUGGAAUUGAAUCUUCGGAUUCAAUUACUCUAC” are 60.6 nM and 11.5 nM.
With “UGUAGUUCAGGAUAUGAUGUUUAAUACAUGAGGAUCACCCAUGUAGAUCCUGAAUUAACAUCAGAAGGGAAUAUUU”, the “apparent Kd” value reads like this: under setting [3], 20.7 nM; under setting [4], 45.2 nM.
For the sequence “UGAACUUCAGAGAAGGUCGAAUCACAACGGUUCGAAGGAUAUCUGGAAACAUGAGGAUCACCCAUGUAACCGGGUGGAUGUCCU”, the “apparent Kd” value under setting [3] worked out at 56.2 nM and the “apparent Kd” value under setting [4] was 242 nM.
With “AUACAUGAGGAUCACCCAUGUUACUGGGUCUUAAUAGAUCGUAGAAGGAUGUUAUUAUAAAUUUCAUAGGAUAUACUAUUUUGU”, the “apparent Kd” value under setting [3] is 61.1 nM and the “apparent Kd” value under setting [4] is 38.6 nM.
The corresponding values for “AUCUUGCGAGGAUAUACUUACUUUUUUUUAUUUGGUUGCGAACAUGAGGAUCACCCAUGUAGAAGGUGCAUAAC” are 26 nM and 24.1 nM.
The corresponding values for “UUUUAACAUGAGGAUCACCCAUGUGAGGAUAUCGAAAUUUAUAUUUAUAUUUAUAAAUCGAGAAGGCACAUUUU” are 110 nM and 99.1 nM.
On the same counts, the results for “UCCGUGGCAUCUCGCGCGUGUCCACAUGAGGAUCACCCAUGUCAGGAUAUACGGAAUGUCGUUCCGUAGAAGGGACAAGGGCUG” are 172 nM and 108 nM.
As to “CAUAUGGUAACAGGAUAUAUGAGUCCUACAUGAGGAUCACCCAUGUAGGUGAUCUAACGAGAUUAGUAGAAGGGUUACCAUAUG”, the “apparent Kd” value by setting is: under setting [1], 18.2 nM; under setting [2], 8.98 nM.
Take “AUAGAAGUCUAGAAGGACCUAGCUGUAUACCAUCAGGUAUAUACGCUAGGUAGGAUAUGGGACAUGAGGAUCACCCAUGUGUUG”: the “apparent Kd” value reads like this: under setting [1], 48 nM; under setting [2], 22.6 nM.
On to “GCCAAGCAAAAUAAAAUAAAUAAAACAUGAGGAUCACCCAUGUAGGAUAUGCUACACAAAGUGUAGCAGAAGGACAAGCUUGGC”, for which the “apparent Kd” value runs as follows: under setting [3], 14.6 nM; under setting [4], 19 nM.
Take “CGAAAACCACAGAAGGCCCGGGACAUGAGGAUCACCCAUGUAGAAAGUGGGAGGAUAUGUGUACGCGGCGUGCUGACCUCGUGA”: the “apparent Kd” value runs as follows: under setting [1], 232 nM; under setting [2], 27.4 nM.
As for “GUCAGCUCGUGAGGAUAUACAUCACUGCUUCGGCAGUGUAUUAAAUCCACAUGAGGAUCACCCAUGUAGAAGGCACGAGCUGAU”, the “apparent Kd” value by setting is: under setting [3], 16.7 nM; under setting [4], 31 nM.
In the case of “GGUCGUCAUAUUAACAUGAGGAUCACCCAUGUGAAAACACAUGAGGAUAUGCAUCCUAAUUGGAUGCAGAAGGCAUGGACGACC”, the “apparent Kd” value under setting [1] was 23.7 nM and the “apparent Kd” value under setting [2] was 6.49 nM.
For “UCGUUGUCAGGAUAUCGUGUAUUCAACUUUAGUUUUAUAUUCGAGAAGGGACAUGAGGAUCACCCAUGUUACGU”, the “apparent Kd” value is, setting by setting: under setting [3], 133 nM; under setting [4], 257 nM.
Turning to “GAUCCUCGCGGAGGAUAUAUAAGUGGAUCACCCAUAGAAGGCCGAACAUGAGGAUCACCCAUGUGGAACAGGAUCACCGUUGUU”, the “apparent Kd” value under setting [1] was found to be 79 nM and the “apparent Kd” value under setting [2] was found to be 77 nM.
For the sequence “AGCGCCAUCGUGAGAUGGCGUAUUACAUGAGGAUCACCCAUGUAGGAUAUCGAUUGCUUUGCAGUCGAGAAGGGCAUGUCCUAG”, the “apparent Kd” value by setting is: under setting [3], 35.8 nM; under setting [4], 42.7 nM.
